Source: ChEMBL document CHEMBL3351569, “Synthesis and antiproliferative activity of some new thieno[2,3-d]pyrimidin-4(3H)-ones containing 1,2,4-triazole and 1,3,4-thiadiazole moiety” (Eur J Med Chem, 2014)

Key:
HT-29 [1] = test: Antiproliferative activity against human HT-29 cells by CellTiter-96 non-radioactive assay; format: functional, cell-based
In short: (§1)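 Compounds were dissolved in DMSO at 4 mg/ml (stock) and diluted 1:10, 1:100, 1:1000 and 1:10 000. Cells were incubated 24 h with compound, with untreated cells in unmodified medium as the control. MTS reagent was then added for 2 h at 37°C under 5% CO2/95% air, and absorbance was read at 490 nm. Viability is expressed as % of untreated control (100%) at each concentration, and IC50/EC50 were calculated from it.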

MDA-MB-231 [2] = test: Antiproliferative activity against human MDA-MB-231 cells by CellTiter-96 non-radioactive assay; format: functional, cell-based; in short: as §1
HeLa [3] = test: Antiproliferative activity against human HeLa cells by CellTiter-96 non-radioactive assay; format: functional, cell-based; in short: as §1
HepG2 [4] = test: Antiproliferative activity against human HepG2 cells by CellTiter-96 non-radioactive assay; format: functional, cell-based; in short: as §1
[5] = Antiproliferative activity against human LEP-3 cells by CellTiter-96 non-radioactive assay; format: cell-based; in short: as §1
MDA-MB-231 [6] = test: Cytotoxicity against human MDA-MB-231 cells assessed as reduction in cell viability after 24 hrs by MTS assay; format: functional, cell-based; details: MDA-MB-231, 24 h; in short: as §1
HeLa [7] = test: Cytotoxicity against human HeLa cells assessed as reduction in cell viability after 24 hrs by MTS assay; format: functional, cell-based; in short: as §1
HepG2 [8] = test: Cytotoxicity against human HepG2 cells assessed as reduction in cell viability after 24 hrs by MTS assay; format: functional, cell-based; details: HepG2, 24 h; in short: as §1
HT-29 [9] = test: Cytotoxicity against human HT-29 cells assessed as reduction in cell viability after 24 hrs by MTS assay; format: functional, cell-based; details: HT-29, 24 h; in short: as §1
[10] = Cytotoxicity against human LEP-3 cells assessed as reduction in cell viability after 24 hrs by MTS assay; format: cell-based; details: LEP-3, 24 h; in short: as §1

EC50 (HT-29 [1]) [µM] | EC50 (MDA-MB-231 [2]) [µM] | EC50 (HeLa [3]) [µM] | EC50 (HepG2 [4]) [µM] | SMILES | EC50 [5] [µM] | IC50 (MDA-MB-231 [6]) [µM] | IC50 (HeLa [7]) [µM] | IC50 (HepG2 [8]) [µM] | IC50 (HT-29 [9]) [µM] | IC50 [10] [µM]
2.12 | 1.54 | 2.52 | 2.18 | NNC(=O)Cc1nc2sc3c(c2c(=O)[nH]1)CCCC3 | 2.21 |  |  |  |  | 
0.089 |  |  | 0.19 | CCNC(=S)NNC(=O)Cc1nc2sc(C(=O)OCC)c(C)c2c(=O)[nH]1 | 0.025 | 0.0391 | 1.7 |  |  | 
0.86 | 0.3 | 0.12 |  | Cc1c(C(=O)O)sc2nc(Cc3nnc(S)n3-c3ccccc3)[nH]c(=O)c12 | 1.21 |  |  | 0.29 |  | 
0.42 |  |  | 1.26 | CCNc1nnc(Cc2nc3sc(C(=O)OCC)c(C)c3c(=O)[nH]2)s1 | 0.31 | 0.0012 | 3.31 |  |  | 
 |  |  |  | CCNc1nnc(Cc2nc3sc4c(c3c(=O)[nH]2)CCCC4)s1 |  | 1.26 | 3.8 | 0.21 | 0.097 | 0.44
0.04 | 1.8 | 0.032 | 1.02 | CCNC(=S)NNC(=O)Cc1nc2sc3c(c2c(=O)[nH]1)CCCC3 | 0.12 |  |  |  |  | 
 |  |  |  | O=c1[nH]c(Cc2nnc(Nc3ccccc3)s2)nc2sc3c(c12)CCCC3 |  | 0.0374 | 1.85 | 1.23 | 0.13 | 3.17
1.8 | 1.2 |  |  | O=c1[nH]c(Cc2nnc(S)n2-c2ccccc2)nc2sc3c(c12)CCCC3 | 0.46 |  | 0.00095 | 1800 |  | 
2.43 | 0.13 |  | 2.08 | CCn1c(S)nnc1Cc1nc2sc3c(c2c(=O)[nH]1)CCCC3 | 1.14 |  | 1.69 |  |  | 
 |  |  |  | CCOC(=O)c1sc2nc(CC(=O)NNC(=S)Nc3ccccc3)[nH]c(=O)c2c1C |  | 1.21 | 9.3 | 1.47 | 0.00156 | 1500
0.91 | 1.16 | 2.34 | 1.4 | CCn1c(S)nnc1Cc1nc2sc(C(=O)O)c(C)c2c(=O)[nH]1 | 1.4 |  |  |  |  | 
1.5 | 0.0018 |  |  | CCOC(=O)c1sc2nc(Cc3nnc(Nc4ccccc4)s3)[nH]c(=O)c2c1C | 0.26 |  | 2.3 | 0.88 |  | 
